Assay results from the EternaBench riboswitch data.

Tested on: MS2 coat protein
Assay: apparent Kd, MS2 coat protein; higher = weaker binding; RNA-MaP array; FMN 200 µM where present
Procedure, shortened: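 The titrant was SNAP-549-labelled MS2 coat protein, run from 0.7 or 1.5 nM in doubling steps to 3 µM. It was applied to designs transcribed by stalled E. coli RNA polymerase on Illumina sequencing-chip clusters, without ligand first and then with constant ligand, in 100 mM Tris-HCl pH 7.5, 80 mM KCl, 4 mM MgCl2, BSA, DTT, yeast tRNA and Tween-20. The apparent Kd is the median of filtered per-cluster binding-curve fits, with green signal normalised to red-channel RNA signal and control-cluster median Fmax.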

[1] = designed as: ON switch for flavin mononucleotide, no ligand
[2] = ligand present: flavin mononucleotide, designed as: ON switch for flavin mononucleotide
[3] = designed as: OFF switch for flavin mononucleotide, no ligand
[4] = ligand present: flavin mononucleotide, designed as: OFF switch for flavin mononucleotide

| Sequence | apparent Kd [1] [nM] | apparent Kd [2] [nM] | apparent Kd [3] [nM] | apparent Kd [4] [nM] |
| --- | --- | --- | --- | --- |
| AGCGCGGUCUCGCAGGAUAUCCACAAUCCUACAUGAGGAUCACCCAUGUCGCUGCAGGAUAUUAGGGAGAAGGGUGAUGCCGCGC | 34.5 | 20.7 | – | – |
| ACAUGAGAUUUAGGAUAUAUAGUACCUACAUGUGACAUGAGGAUCACCCAUGUGGUAAGUAUGACAUAGAAGGAAAAGAUAUGU | 66 | 67 | – | – |
| AUCAGCUCGUCAGGAUAUACGUCACUGCGUCUGCAGUGUGGUAAGAUCACAUGAGGAUCACCCAUGUAGAAGGGACGAGCUGAU | – | – | 14.1 | 254 |
| UUUGGGUGAGGAUAUCAGUCUGGAUCAGACUAGAUCCUGACUGAGAAGGCACAUGAGGAUCACCCAUGUGAGUU | – | – | 294 | 320 |
| GUGGUACAUGAGGAUCACCCAUGUUAGGAUAUCGCGUGGUUUUUUGCGGCCGCGCGCGCGAGAAGGGACGUCUU | – | – | 41.4 | 31.7 |
| ACGGCUGUCAGAGGAUAUGGUUACAUGAGGAUCACCCAUGUCAAGGGUCUAACUAAGUAUAACUACUAGAAGGCUGAUGGCCGA | – | – | 674 | 350 |
| UUGGACGUCGUAGGAUAUGUAGGAUAUUCCUACAUGAGGAUCACCCAUGUUGACAUGGAAGAAAGACAGAAGGACGAUGUCCAU | 325 | 8.48 | – | – |
| UUCGUGCAGCUUUGUUGUACGCGUACAUGAGGAUCACCCAUGUAGGAUAUGGUACGCUUUGCGUGCUAGAAGGAUAUGGAGAGG | – | – | 13.2 | 15.4 |
| GGUCGUCACAUUAACAUGAGGAUCACCCAUGUCAAAAGACAUGAGGAUAUGCAUAAUAAUAUAAAGCAGAAGGCAUGGACGACC | 240 | 14.4 | – | – |
| ACCGGAGCAGGAUAUACAUGAGGAUCACCCAUGUGAGCCACACAGCUACUAUAUGCAAGUAGAAGGGCUCGGGU | – | – | 74.2 | 120 |
| UAUCUAUUUAUGGGAUUAGAAUAUGAGGAUAUCAUUUAUUUAUACAUGAGGAUCACCCAUGUUUCUGAGAAGGCAUAUUUAAUA | 20.3 | 6.73 | – | – |
| GGCUACGUUUCGUAGCAGUGUCAUCGAGAAGGCCCUGACAUGAGGAUCACCCAUGUUGUUACAUGGGAGGAUAUCGAUGAUACA | 12.5 | 4.96 | – | – |
| AAAACUCGAGGAUAUGCAAAAUGAUUGCGAAAGCAAUCAAAACAUGAGGAUCACCCAUGUAGAAGGCGAGAAAA | – | – | 23.7 | 15.4 |
| CCUCUACAUGAGGAUCACCCAUGUGAGGAUAUAUGCCCAUUACGCCAAGAGCGUGAUGAUAGAAGGCACAGGGU | – | – | 22 | 72.7 |
| GCUAGAAGCGUGAAAUAUCACAUGAGGAUCACCCAUGUGACACAGGAUAUAACAAUAUCAGAAGGUUAGAAGGGUGAACACGCC | 119 | 32.9 | – | – |
| GGGCAAAAGUAGAAGGGAUAUACGAAAAGUAUAUCAGGAUAUACAUGAGGAUCACCCAUGUUCUAAAAGUGAUAGUCCUCCCUA | – | – | 33.3 | 262 |
| UCUUUGCUAUAUACAUGAGGAUCACCCAUGUCCACUGACAGACAGGAUAUCCUUAGAAACUAGCAGGAGAAGGGUCAGUCAUAC | 140 | 74.8 | – | – |
| GCGUUCUUGUAGAAGGUACAUGAAAUCUAUUUUUAACACAUGAAACAUGAGGAUCACCCAUGUUGUAAGGAUAUACAUGAACGC | 7.26 | 6.09 | – | – |

| Sequence | apparent Kd [1] [nM] | apparent Kd [2] [nM] | apparent Kd [3] [nM] | apparent Kd [4] [nM] |
| --- | --- | --- | --- | --- |
| AAGCCCUGAGGAUAUCCCAACUCGCACAUGAGGAUCACCCAUGUUCUUCUCUGGGUUUCGGGAGAAGGCAGGCCUC | – | – | 96.5 | 43.8 |
| AGACUGAAGCAAGGAUAUUGUAAGGUUAUCGUACAAGAAGGUGCUGUUUAUGUCUCUUAACAUGAGGAUCACCCAUGUUUUAAA | 19.7 | 21.8 | – | – |
| AGUUGGCGAGGAUAUACAUGAGGAUCACCCAUGUGAGAGAUACUAGUGAGGUCGAUUAGUAGAAGGCGCUGACA | – | – | 31.1 | 439 |
| GGAUGACAAAGUCAUCCUAUUCGAACAUGAGGAUCACCCAUGUAGGAUAUGCUUCUCAAAGAGAAGCAGAAGGACAUGUGCCUU | – | – | 32 | 182 |
| GGGUAUAUUACAUGAGGAUCACCCAUGUCAGAAAGGGUAAUCAGAAGGUACUAUUAGAGAAAGAGUAAGGAUAUGAUUAUACCC | 176 | 22.8 | – | – |
| UGCUACGUUUCGUAGCAGCUAGGUGAGGAUAUUCAAUUUUUCACAUGAGGAUCACCCAUGUAUGUGAAGAAGGCGCCUAGAAAU | 12.8 | 4.8 | – | – |
| CUAGCAUACCGAGGAUAUUCAUAUAAUAAAUAAACAUGAGGAUCACCCAUGUGGCGAAAGCCUAGGGAGAAGGCGGAAUGCUAC | 162 | 27 | – | – |
| UUAAAUCAUGUAGGAUAUGCAUGGCGAAGCUACGCAGAAGGACAUGAGGAUCACCCAUGUUAUAGCUACCCAGAUCGGUGGCAA | – | – | 90.2 | 237 |
| AGCUAGGCAGGAUAUACGUAAAUGUCGAAAGACGUAUUGGGACAUGAGGAUCACCCAUGUAGAAGGGUCUAGCA | – | – | 37.6 | 123 |
| AACCUAUUACAGAAGGCCAGCUACAUGAGGAUCACCCAUGUCGAGUCAUGGAGGAUAUGUAGUAAUUUGCACGCGGGCGAGCAC | 59.7 | 7.05 | – | – |
| UUGAGGUGCAAGAAGGAUCACAUGAGGAUCACCCAUGUCAUGUGAAGUCUCGAGAUUUUAUAUGGAUAGGAUAUUGCACCGAAC | 263 | 41.2 | – | – |
| GUAAAUCAUGUAGGAUAUGCAUGGCGAAGCUACGCAGAAGGACAUGAGGAUCACCCAUGUUAUAGCUACCCAGUUCGGUGGCAA | – | – | 102 | 220 |
| CGUGUUAUCGAAGGAUAUGGAUACAUGAGGAUCACCCAUGUAUAUUUUGUGAUCAAGUUUAAGAUCCAGAAGGUCGUAUACACG | – | – | 54.9 | 119 |
| GUGGACGUCGUAGGAUAUGUAGGAUAUUCCUACAUGAGGAUCACCCAUGUUGACAUGGAAGAAGGACAGAAGGACGAUGUCCAU | 262 | 4.51 | – | – |
| CUUUGGUCAGGAUAUGGUGGGCUGGUCGCGCGGCCGGGUGGCCAGAAGGGACAUGAGGAUCACCCAUGUACGGC | – | – | 35.5 | 59.7 |
| UUUGUUUAGGUAGGAUAUACUUUUAAUUUCUCUUUCCUUACAUGAGGAUCACCCAUGUUUACAUUGUAGAAGGACCACUUUGUU | – | – | 21.8 | 19.8 |
| UGUCGGCGCAGAGGAUAUUACAUGAGGAUCACCCAUGUAUGAACCAAUAGCUGGAAACAGCAAUGUAAGAAGGCUGCUCCGACA | – | – | 12.5 | 154 |
| ACAAGCUCACAUGAGGAUCACCCAUGUGGUCGCUAAUAUACCAGAAGGGUGGGUCCUAAUGAUGUACAGGAUAUGGAGUAGGCG | 196 | 62 | – | – |
